# UBC13 polyUb: inhibitors of human UBC13 polyubiquitin chain formation. P61088. TR-FRET. inhibition, % at 20 µM. 330,000 tested, 0.47% active; in the data active = inhibition above about 45%, passing the limit was not always enough
# Rin1 Abl inh: inhibitors of human Rin1-Abl protein interaction. P00519+Q13671. TR-FRET Rin1/Abl binding, biochemical. inhibition, % at 7.35 µM. 360,000 tested, 0.4% active. AID 588664; in the data active = inhibition above about 5%, passing the limit was not always enough
# PAD4 FP inh: inhibitors of human PAD4 | Q9UM07 | recombinant PAD4, RCA probe fluorescence polarization | inhibition, % at 6.36 µM | 330,000 tested, 0.41% active;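 active = percent inhibition above a cutoff equal to the mean of all tested compounds plus 3 SD, cut at about 15% in these data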;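 note: 0% = PAD4 with RCA probe and DMSO and 100% = probe without PAD4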
# Apaf-1 inh: inhibitors of human Apaf-1 apoptosome. O14727. reconstituted apoptosome caspase-3 activity, DEVD-Rh110 fluorescence. inhibition, % at 20 µM. 330,000 tested, 0.71% active; active = inhibition of at least 40% at 20 µM;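 note: plate controls were DMSO wells for no effect and DEVD-CHO caspase inhibitor wells for full effect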
# Target sequence (O14727 whole entry, looked up): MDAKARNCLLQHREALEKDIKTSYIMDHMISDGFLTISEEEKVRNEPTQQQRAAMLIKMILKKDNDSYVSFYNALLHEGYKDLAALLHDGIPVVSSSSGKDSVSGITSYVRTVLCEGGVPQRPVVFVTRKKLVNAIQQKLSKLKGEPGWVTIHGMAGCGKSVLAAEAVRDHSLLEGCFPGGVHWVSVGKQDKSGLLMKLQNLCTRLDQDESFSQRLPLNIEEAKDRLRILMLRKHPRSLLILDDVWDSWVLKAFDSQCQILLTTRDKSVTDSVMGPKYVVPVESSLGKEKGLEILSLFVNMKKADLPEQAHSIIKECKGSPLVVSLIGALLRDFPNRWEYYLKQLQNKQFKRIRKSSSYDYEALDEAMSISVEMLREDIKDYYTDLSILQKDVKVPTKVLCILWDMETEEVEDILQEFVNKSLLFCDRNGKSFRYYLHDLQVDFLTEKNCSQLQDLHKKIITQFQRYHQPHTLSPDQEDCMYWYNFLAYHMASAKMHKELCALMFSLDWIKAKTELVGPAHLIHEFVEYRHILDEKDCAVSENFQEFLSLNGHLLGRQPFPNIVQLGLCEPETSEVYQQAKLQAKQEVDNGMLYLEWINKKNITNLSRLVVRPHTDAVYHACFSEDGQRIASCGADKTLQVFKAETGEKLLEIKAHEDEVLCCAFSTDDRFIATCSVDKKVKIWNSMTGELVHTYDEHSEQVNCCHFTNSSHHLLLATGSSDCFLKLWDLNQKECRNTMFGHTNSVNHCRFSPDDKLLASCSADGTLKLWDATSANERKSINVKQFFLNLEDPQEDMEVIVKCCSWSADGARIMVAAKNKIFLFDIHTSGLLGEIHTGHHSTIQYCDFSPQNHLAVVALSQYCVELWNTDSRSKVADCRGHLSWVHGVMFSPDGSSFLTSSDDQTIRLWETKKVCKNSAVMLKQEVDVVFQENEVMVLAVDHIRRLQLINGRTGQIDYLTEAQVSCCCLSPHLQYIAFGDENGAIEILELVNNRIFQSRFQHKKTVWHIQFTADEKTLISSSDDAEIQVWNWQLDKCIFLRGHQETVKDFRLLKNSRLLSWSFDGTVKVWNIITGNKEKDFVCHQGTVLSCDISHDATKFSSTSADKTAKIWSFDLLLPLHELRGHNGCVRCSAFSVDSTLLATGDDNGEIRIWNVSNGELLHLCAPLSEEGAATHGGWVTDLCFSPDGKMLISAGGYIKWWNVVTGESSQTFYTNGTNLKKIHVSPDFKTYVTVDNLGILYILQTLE
#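 Material: reconstituted apoptosome with Apaf-1, cytochrome c, caspase-9, procaspase-3, dATP; medium: pH 7.5 Hepes buffer with CHAPS, BSA, DTT; also added: cytochrome c and DEVD-Rh110 substrate; timing: 30 min plus 50 min, RT; signal: Rh110 fluorescence intensity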
# UBC9 SUMO inh: SUMOylation inhibition. HTRF SUMOylation assay, SAE1/SAE2 + UBC9, in vitro. inhibition, % at 35 µM. 290,000 tested, 0.36% active. AID 2006; in the data active = inhibition above about 50%, passing the limit was not always enough
# GSTO1 inh: blocks human GSTO1 in RBBP9 counter-screen; recombinant GSTO1, activity-based probe fluorescence polarization; inhibition, % at 5.96 µM; 300,000 tested, 1.1% active; AID 1974;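 active = inhibition above the campaign mean inhibition plus 3 SD, cut at about 35% in these data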;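 note: 0% = GSTO1-1 with DMSO and 100% = wells lacking GSTO1-1 enzyme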
# * hit, by the source's call; nt = not tested or not shown. The list is not random: actives were taken first. Their share in the collection is about 2.2%.
SMILES,UBC13 polyUb,Rin1 Abl inh,PAD4 FP inh,Apaf-1 inh,UBC9 SUMO inh,GSTO1 inh
CSCCC(NC(=O)c1cccc(C)c1)C(=O)OCN1C(=O)c2ccccc2C1=O (centres undefined),2,-3,-6,4,nt,21
COC(=O)c1ccccc1N/C=C1\CCc2c(c(C)nn2-c2ccccn2)C1=O,-22,-2,5,69*,8,23
COc1ccccc1NC(=O)COn1nnc2ccc(S(=O)(=O)N3CCOCC3)cc21,4,0,-2,1,6,36*
CC(=O)Oc1ccc(C(=O)OCC(=O)c2c(N)n(C)c(=O)n(C)c2=O)cc1OC(C)=O,14,3,4,3,10,35*
Cc1ccc([C@H]2N[C@]3(CCCN(Cc4cccn4C)C3=O)[C@H]3C(=O)N(C)C(=O)[C@@H]23)cc1,nt,4,nt,nt,nt,nt
CCOc1ccc(CCN2C(=O)C(=O)N([C@@H](CC(C)C)CN3CCC[C@@H]3CN3C(=O)C(=O)NC[C@@H]3CC(C)C)C[C@@H]2Cc2ccccc2)cc1,nt,7,nt,nt,nt,nt
C=C(C(=O)c1ccccc1)C(NC(C)(C)C)c1ccccc1 (centres undefined),nt,3,nt,nt,nt,nt
O=C(CCl)Nc1ccc(N2CCCCCC2)cc1,10,0,2,11,-17,95*
O=C(NC1CCCCC1)C(c1ccc(O)c(O)c1)N(C(=O)Cn1nnc2ccccc21)c1cccc(O)c1 (centres undefined),7,6,-1,-5,14,36*
COc1cccc(C(NC(C)=O)c2nc(-c3ccccc3C)cs2)c1 (centres undefined),nt,3,nt,nt,nt,nt
Cn1ccc2c(-c3ccc4c(c3)OCCO4)cc3c(c21)C1CCC3C1 (centres undefined),nt,-7,nt,nt,nt,nt
O=C(C1CC(=O)N(c2ccccc2)C1)N1CCCCCC1 (centres undefined),4,-5,0,-8,8,-14
COc1ccc2ccccc2c1C1CC(=O)N2CN(C)CSC2=C1C#N (centres undefined),-21,0,-5,71*,20,-4
CC1CCN(C(=O)COC(=O)c2ccc([N+](=O)[O-])o2)CC1,-6,-2,-20,2,nt,nt
CCOc1ccc(NS(=O)(=O)c2ccc3c(c2)oc(=O)n3C)cc1,-26,-3,-1,12,19,36*
O=C1[C@@H](Oc2ccccc2)[C@@H](c2ccncc2)N1c1ccccc1,nt,-2,-4,10,nt,nt
OC(c1ccccc1)c1nc(-c2csc3ccccc23)cs1 (centres undefined),nt,-6,nt,nt,nt,nt
COc1ccc(OC)c(C2CC(=O)N3CN(c4cccc(Cl)c4)CSC3=C2C#N)c1 (centres undefined),-13,-3,-6,81*,17,1
CCCCCCSc1cccc(-c2nc3cc(C)ccn3c2NC2CCCCC2)c1,36,-1,5,21,nt,3
Cc1ccc(S(=O)(=O)N2CCC(C(=O)Nc3ccccc3N3CCCC3)CC2)cc1C,-11,-1,0,22,nt,0
O=C(N/N=C/c1ccc(O)cc1O)C(=O)N/N=C/c1ccc(O)cc1O,14,6,-1,-18,95*,13
CC(=O)Nc1ccc(-c2nc3ccc(NC(C)=O)cc3o2)cc1,28,-1,0,9,51*,-39
O=C(COc1ccccc1)NCC(=O)Nc1ccncc1,2,-4,0,3,nt,2
COc1ccc(Cc2c(-c3ccc(OC)c(OC)c3)nc3ccc(C)cn23)c(C)c1,nt,-1,nt,nt,nt,nt
O=C(C[n+]1ccccc1)N/N=C/c1cc(Br)ccc1O,-11,-3,0,4,-5,4
SMILES,UBC13 polyUb,Rin1 Abl inh,PAD4 FP inh,Apaf-1 inh,UBC9 SUMO inh,GSTO1 inh
CCc1ccccc1NC(=O)CN(C)C(=O)c1cc(C2CC2)nc2c1cnn2C(C)C,-11,-2,-2,2,nt,nt
O=C(COc1ccc(Cl)cc1)NC1=NN(c2ccccc2)C(=O)C1,-12,2,-9,13,7,40*
CC(=O)C(=Cc1ccc(Cl)cc1)C(=O)c1ccccc1,nt,4,nt,nt,nt,nt
Cc1ccc(Sc2ccc(NC(=O)CCl)cc2)cc1C,6,3,9,11,0,78*
CC(=O)c1ccc(N2CCN(C(=O)c3cc(S(=O)(=O)N4CCOCC4)ccc3C)CC2)cc1,7,1,-1,-7,nt,nt
CCOC(=O)c1c(C)[nH]c(C(=O)OC(C)C(=O)NC2(C#N)CCCCC2)c1C (centres undefined),nt,3,nt,nt,nt,nt
COc1ccc(CC(NC(C)=O)C(=O)NC2CCN(c3nnnn3-c3ccccc3)CC2)cc1OC (centres undefined),11,nt,-3,-6,8,-5
COc1ccccc1OCC(=O)OCC(=O)NCCN1C(=O)CSC1=O,-6,1,-7,2,-2,6
O=C(N/N=C/c1cc(Cl)cc([N+](=O)[O-])c1O)c1cc(-c2ccccn2)nc2ccccc12,-75,-2,-1,11,87*,-6
Cc1ccc(NC(=O)Nc2nnc(-c3ccncc3)s2)cc1C,-18,1,-3,13,73*,-19
Fc1ccc(Oc2ccnc(Cl)n2)c(Cl)c1,-8,nt,2,-16,nt,12
COCCNC(=O)CCC1CCN(Cc2ccc(-c3ccccc3)cc2)CC1,5,-2,1,-12,80*,6
COc1ccccc1NC(=O)COC(=O)c1ccc([N+](=O)[O-])s1,0,-3,-4,23,0,34
CCCCN(C(=O)CSc1nnnn1C)c1c(N)n(Cc2ccccc2)c(=O)[nH]c1=O,-5,-1,4,-15,38,-2
O=C(Oc1ccccc1O)c1cccc2ccccc12,10,0,0,17,-21,59*
CC(=O)Oc1ccc(C23CC4CC(CC(C4)C2)C3)cc1C(=O)O,-3,nt,-1,13,20,4
CC(=O)OCC1(C)CN(c2ccccc2)N(C(=O)c2ccc(F)cc2)C1=O (centres undefined),6,0,-2,-9,-6,36*
C#CCOCCOCCOCCNc1nc(N2CCN(C(=O)[C@H]([C@@H](C)CC)n3cc([C@@H](N)Cc4ccc(O)cc4)nn3)CC2)nc(N2CCN(C(=O)[C@H](CCCCN)n3cc([C@@H](N)CC(C)C)nn3)CC2)n1,97*,nt,1,3,0,-6
Cc1ccc2c(Cl)cc(Cl)c(OCC(=O)NCc3ccco3)c2n1,nt,nt,nt,nt,54*,nt
CC(CCc1ccccc1)NC(=O)CN1CCSc2ccccc21 (centres undefined),-5,-1,-7,20,18,36*
COc1ccc(Cl)cc1C(=O)N1CCN(Cc2ccc3c(c2)OCO3)CC1,-11,-1,-4,-2,17,-1
COc1ccc(OCCOC(=O)CNS(=O)(=O)c2ccc(SC)c([N+](=O)[O-])c2)cc1,-2,1,-4,-3,nt,10
CC(=O)Oc1ccc2cc(-c3nc4ccccc4n3C)c(=O)oc2c1,5,0,-5,3,56*,0
c1csc(Cc2nn3c(-c4ccncc4)nnc3s2)c1,-4,-9,-3,78*,-4,0
O=C(CCCC(=O)c1ccccc1)Nc1ccc(O)cc1,5,1,5,-3,2,8
